{"source": "ChEMBL document CHEMBL4680238", "about": "“Novel octapeptide-DTX prodrugs targeting MMP-7 as effective agents for the treatment of colorectal cancer with lower systemic toxicity” (Eur J Med Chem, 2020)", "key": {"[1]": {"experiment": "AUC (0 to t) in Sprague-Dawley rat assessed as docetaxel level at 5 mg/kg, iv measured up to 72 hrs by LC-MS/MS analysis", "type": "ADME, organism-based", "parameters": "route intravenous, dose 5 mg/kg, time <=72", "settings": "in vivo; call rule not given here", "procedure,_shortened": "(§1)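 Male SD rats (180-200 g), fasted 12 h with free water, n = 3 per group. Single tail-vein dose of 5 mg/kg in 0.5% DMSO/5% castor oil/5% ethanol/89.5% saline. Retro-orbital blood drawn 0.083-72 h with heparin. Plasma protein-precipitated with methanol containing paclitaxel internal standard, then analysed by LC-MS/MS. Parameters from non-compartmental analysis, mean ± SD. For the DTX group, parameters were calculated after converting dose to the molar equivalent of the prodrug.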"}, "[2]": {"experiment": "Apparent volume of distribution in Sprague-Dawley rat at 5 mg/kg, iv measured up to 72 hrs by LC-MS/MS analysis", "type": "ADME, organism-based", "settings": "in vivo, read-out: Vz", "procedure,_shortened": "as §1"}, "[3]": {"experiment": "Toxicity in BALB/c nude mouse xenografted with human HCT-116 cells assessed as disordered myocardial fiber in heart at 11.73 mg/kg, ip administered once for every 7 days for 14 days by H and E staining based assay", "type": "organism-based", "settings": "in vivo, 336 h, time 14 day", "procedure,_shortened": "(§2)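 At the end of the 14-day ip xenograft study (HCT116, BALB/c nude), heart and liver were collected from vehicle and molar-equivalent dose groups. Tissues fixed in 10% formalin in PBS and stained with H&E. Liver examined at 400×, heart at 100×.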"}, "[4]": {"experiment": "Drug uptake in BALB/c nude mouse xenografted with human HCT-116 cells assessed as drug level in heart at 5 mg/kg, iv measured up to 24 hrs by LC-MS/MS analysis", "type": "ADME, organism-based", "settings": "in vivo", "procedure,_shortened": "(§3)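 Male BALB/c nude mice bearing s.c. HCT116 tumours (200-300 mm3), 20 per group. Single tail-vein dose of 5 mg/kg. Five mice per group killed at 0.5, 4, 8 and 24 h and heart-perfused with PBS. Tissues homogenized in saline (4 µL/mg) and precipitated with methanol containing paclitaxel internal standard. Prodrug, released DTX and free DTX measured by LC-MS/MS.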"}, "[5]": {"experiment": "MRT (0 to infinity) in Sprague-Dawley rat assessed as docetaxel level at 5 mg/kg, iv measured up to 72 hrs by LC-MS/MS analysis", "type": "ADME, organism-based", "settings": "in vivo", "procedure,_shortened": "as §1"}, "[6]": {"experiment": "AUC (0 to infinity) in Sprague-Dawley rat at 5 mg/kg, iv measured up to 72 hrs by LC-MS/MS analysis", "type": "ADME, organism-based", "parameters": "route intravenous, dose 5 mg/kg, time <=72", "settings": "Sprague-Dawley, in vivo", "procedure,_shortened": "as §1"}, "[7]": {"experiment": "Apparent clearance in Sprague-Dawley rat assessed as docetaxel level at 5 mg/kg, iv measured up to 72 hrs by LC-MS/MS analysis", "type": "ADME, organism-based", "settings": "in vivo", "procedure,_shortened": "as §1"}, "[8]": {"experiment": "Half life in Sprague-Dawley rat assessed as docetaxel level at 5 mg/kg, iv measured up to 72 hrs by LC-MS/MS analysis", "type": "ADME, organism-based", "settings": "in vivo", "procedure,_shortened": "as §1"}, "HCT-116 [9]": {"tested_on": "HCT-116", "experiment": "Antitumour activity against human HCT-116 cells xenografted in BALB/c nude mouse assessed as tumour growth inhibition at 5.85 mg/kg, ip administered once for every 7 days for 14 days relative to control", "type": "functional", "settings": "HCT-116, ip, 336 h, time 14 day, read-out: TGI", "procedure,_shortened": "(§4)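 Male BALB/c nude mice received s.c. HCT116 cells (2 × 10^6 in 0.2 mL PBS). Once tumours reached 100-200 mm3, mice were randomized into groups of six. Dosing was ip, 0.1 mL/10 g, once every 7 days, in DMSO 0.5%/castor oil 5%/ethanol 5%/saline 89.5%; vehicle controls got solvent. Caliper volume V = L×W²×0.52 read every 2-3 days. Tumours excised and weighed on day 14.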"}, "[10]": {"experiment": "Half life in Sprague-Dawley rat plasma t 50 ug/ml up to 72 hrs by RP-HPLC analysis", "type": "ADME, cell-free", "settings": "dose 50 µg/ml"}, "[11]": {"experiment": "Toxicity in BALB/c nude mouse xenografted with human HCT-116 cells assessed as inflammatory cell invasion in heart at 11.73 mg/kg, ip administered once for every 7 days for 14 days by H and E staining based assay", "type": "organism-based", "settings": "in vivo, 336 h, time 14 day", "procedure,_shortened": "as §2"}, "[12]": {"experiment": "Drug uptake in BALB/c nude mouse xenografted with human HCT-116 cells assessed as drug level in kidney at 5 mg/kg, iv measured up to 24 hrs by LC-MS/MS analysis", "type": "ADME, organism-based", "settings": "in vivo", "procedure,_shortened": "as §3"}, "HCT-116 [13]": {"tested_on": "HCT-116", "experiment": "Antitumour activity against human HCT-116 cells xenografted in BALB/c nude mouse assessed as tumour growth inhibition at 23.4 mg/kg, ip administered once for every 7 days for 14 days relative to control", "type": "functional", "settings": "HCT-116, ip, 336 h, time 14 day, read-out: TGI", "procedure,_shortened": "as §4"}, "[14]": {"experiment": "Drug uptake in BALB/c nude mouse xenografted with human HCT-116 cells assessed as drug level in lung at 5 mg/kg, iv measured up to 24 hrs by LC-MS/MS analysis", "type": "ADME, organism-based", "settings": "in vivo", "procedure,_shortened": "as §3"}, "[15]": {"experiment": "Apparent volume of distribution in Sprague-Dawley rat assessed as docetaxel level at 5 mg/kg, iv measured up to 72 hrs by LC-MS/MS analysis", "type": "ADME, organism-based", "settings": "in vivo", "procedure,_shortened": "as §1"}, "SW-620 [16]": {"tested_on": "SW-620", "experiment": "Cytotoxicity against human SW-620 cells assessed as reduction in cell viability after 72 hrs by MTT assay", "type": "functional, cell-based", "settings": "SW-620, 72 h", "procedure,_shortened": "(§5)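 Cells seeded at 5000/well and precultured 1 day. HCT116 grown in McCoy's 5A + 10% FBS; SW620 and HEK293 in DMEM + 10% FBS; CCD18Co in DMEM + 15% FBS. Compounds from 0.1 M DMSO stocks were tested at 10^-10 to 10^-4 mol/L in sixplicate: HCT116 and HEK293 for 48 h, SW620 and CCD18Co for 72 h, at 37 °C, 5% CO2. MTT (5 mg/mL) added for 4 h, then A570 read; IC50 estimated.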"}, "[17]": {"experiment": "Toxicity in BALB/c nude mouse xenografted with human HCT-116 cells assessed as reduction in body weight at 23.4 mg/kg, ip administered once for every 7 days for 14 days relative to control", "type": "organism-based", "parameters": "scale not given: the % may be the effect or the level left", "settings": "in vivo, 336 h, time 14 day", "procedure,_shortened": "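HCT116 s.c. xenografts in male BALB/c nude mice, n = 6 per group. Dosing was ip once every 7 days for 2 weeks in DMSO/castor oil/ethanol/saline; vehicle controls got solvent. Body weight recorded every other day or every three days. Weight loss taken at day 14. Mean ± SD.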"}, "[18]": {"experiment": "Toxicity in BALB/c nude mouse xenografted with human HCT-116 cells assessed as concentrated nucleus in liver at 11.73 mg/kg, ip administered once for every 7 days for 14 days by H and E staining based assay", "type": "organism-based", "settings": "in vivo, 336 h, time 14 day", "procedure,_shortened": "as §2"}, "HEK293": {"tested_on": "HEK293", "experiment": "Cytotoxicity against HEK293 cells assessed as reduction in cell viability after 48 hrs by MTT assay", "type": "cell-based", "settings": "Homo sapiens, HEK293, 48 h", "procedure,_shortened": "as §5"}, "[19]": {"experiment": "AUC (0 to t) in Sprague-Dawley rat at 5 mg/kg, iv measured up to 72 hrs by LC-MS/MS analysis", "type": "ADME, organism-based", "parameters": "route intravenous, dose 5 mg/kg, time <=72", "settings": "in vivo", "procedure,_shortened": "as §1"}, "SW-620 [20]": {"tested_on": "SW-620", "experiment": "Potency index, ratio of 4FDT IC50 to test compound IC50 for Cytotoxicity against human SW-620 cells", "type": "functional"}, "CCD-18Co": {"tested_on": "CCD-18Co", "experiment": "Cytotoxicity against human CCD-18Co cells assessed as reduction in cell viability after 72 hrs by MTT assay", "type": "cell-based", "procedure,_shortened": "as §5"}, "[21]": {"experiment": "Apparent clearance in Sprague-Dawley rat at 5 mg/kg, iv measured up to 72 hrs by LC-MS/MS analysis", "type": "ADME, organism-based", "settings": "Sprague-Dawley, in vivo, read-out: CL(app) (converted)", "procedure,_shortened": "as §1"}, "HCT-116 [22]": {"tested_on": "HCT-116", "experiment": "Antitumour activity against human HCT-116 cells xenografted in BALB/c nude mouse assessed as tumour growth inhibition at 11.7 mg/kg, ip administered once for every 7 days for 14 days relative to control", "type": "functional", "settings": "HCT-116, ip, 336 h, time 14 day, read-out: TGI", "procedure,_shortened": "as §4"}}, "note": "Residues, ends and D or L forms follow the SMILES beside them. *: point of attachment. X1 = CC(=O)O[C@@]12CO[C@@H]1C[C@H](O)[C@@]1(C)C(=O)[C@H](O)C3=C(C)[C@@H](OC(=O)[C@H](OC(=O)OCc4ccc(N*)cc4)[C@@H](NC(=O)OC(C)(C)C)c4ccccc4)C[C@@](O)([C@@H](OC(=O)c4ccccc4)[C@H]21)C3(C)C"}
{"compound": "CC[C@H](C)[C@H](NC(=O)CNC(=O)[C@H](CCC(N)=O)NC(=O)[C@@H]1CCCN1C(=O)CNC(C)=O)C(=O)N[C@@H](C)C(=O)N[C@@H](CCSC)C(=O)N[C@@H](CCC(N)=O)C(=O)N[C@@H](CC(C)C)C(=O)Nc1ccc(COC(=O)O[C@@H](C(=O)O[C@H]2C[C@@]3(O)[C@@H](OC(=O)c4ccccc4)[C@@H]4[C@]5(OC(C)=O)CO[C@@H]5C[C@H](O)[C@@]4(C)C(=O)[C@H](O)C(=C2C)C3(C)C)[C@@H](NC(=O)OC(C)(C)C)c2ccccc2)cc1", "note": "(Ac-GPQGIAMQL-X1)", "values": [{"measurement": "AUCt", "setting": "[1]", "value": 247, "unit": "ng·h/mL"}, {"measurement": "Vd", "setting": "[2]", "value": 10.4, "unit": "L/kg"}, {"measurement": "Activity", "setting": "[3]", "value": "Non-Toxic"}, {"measurement": "Drug uptake", "setting": "[4]", "value": "Active"}, {"measurement": "MRT", "setting": "[5]", "value": 9.04, "unit": "h"}, {"measurement": "AUC(0-inf)", "setting": "[6]", "value": 9240, "unit": "ng·h/mL"}, {"measurement": "CL(app)", "setting": "[7]", "value": 316.3, "unit": "mL/min/kg"}, {"measurement": "t1/2", "setting": "[8]", "value": 7.03, "unit": "h"}, {"measurement": "inhibition in vivo at 5.85 mg/kg", "setting": "HCT-116 [9]", "value": 28.8, "unit": "%"}, {"measurement": "half-life at 50 ug/ml", "setting": "[10]", "value": 24.2, "unit": "h"}, {"measurement": "Activity", "setting": "[11]", "value": "Non-Toxic"}, {"measurement": "Drug uptake", "setting": "[12]", "value": "Active"}, {"measurement": "inhibition in vivo at 23.4 mg/kg", "setting": "HCT-116 [13]", "value": 56.1, "unit": "%"}, {"measurement": "Drug uptake", "setting": "[14]", "value": "Active"}, {"measurement": "Vz", "setting": "[15]", "value": 206.32, "unit": "L/kg"}, {"measurement": "IC50", "setting": "SW-620 [16]", "value": 0.03, "unit": "µM"}, {"measurement": "Activity", "setting": "[17]", "value": 12.2, "unit": "%"}, {"measurement": "Activity", "setting": "[18]", "value": "Non-Toxic"}, {"measurement": "IC50", "setting": "HEK293", "value": 137, "unit": "µM"}, {"measurement": "AUC(0-t) at 72 h", "setting": "[19]", "value": 9070, "unit": "ng·h/mL"}, {"measurement": "Ratio IC50", "setting": "SW-620 [20]", "value": 9}, {"measurement": "IC50", "setting": "CCD-18Co", "value": "> 200", "unit": "µM"}, {"measurement": "clearance", "setting": "[21]", "value": 9.33, "unit": "mL/min/kg"}, {"measurement": "inhibition in vivo at 11.7 mg/kg", "setting": "HCT-116 [22]", "value": 46.3, "unit": "%"}]}
